Hits are enriched below; roughly 4% of the tested compounds scored in any of these assays.
KCNK9 inh = KCNK9 potassium channel inhibitors, primary screen, HEK293 cells, thallium flux; FluxOR thallium flux fluorescence; stronger effect = lower value; B-score at 10 µM; 310,000 tested, 1.2% active;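 active means ratio B-score over 3 SD below the library mean, with starting fluorescence within 5 SD of its mean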;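 further: negative B-score means less thallium flux so channel inhibition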
KCNQ1 block = inhibitors of human KCNQ1 channel, primary screen, cell-based, thallium flux, high-throughput | Potassium voltage-gated channel subfamily KQT member 1 (Homo sapiens), P51787 | CHO-K1 KCNQ1, FluxOR thallium flux fluorescence; stronger effect = higher value | B-score at 10 µM | 310,000 tested, 1.3% active;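 active means compounds whose thallium flux B-score, printed positive for inhibition, exceeds three library SD while starting fluorescence stays within three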;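 further: channel opened by potassium depolarization with thallium stimulus after 20 min compound exposure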
KCNK3 block = human KCNK3 channel inhibitors, primary screen, CHO cells, FluxOR thallium flux, B-score. Potassium channel subfamily K member 3 (Homo sapiens), O14649. FluxOR fluorescence; stronger effect = lower value. B-score at 10 µM. 340,000 tested, 0.84% active;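 active means B-score under library mean minus 4 SD, starting fluorescence ratio at most library mean plus 5 SD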;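 further: more negative B-score means stronger inhibition of thallium flux through KCNK3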
PHOSPHO1 block = PubChem AID 1565 | Phosphoethanolamine/phosphocholine phosphatase (Homo sapiens), Q8TCT1 | recombinant PHOSPHO1, absorbance phosphatase assay | inhibition, % at 13.3 µM | 290,000 tested, 1.1% active; in the data active means inhibition above about 60%
KCNQ1 pot = potentiators or activators of KCNQ1 channel, primary screen, cell-based, thallium flux, high-throughput | CHO-K1 KCNQ1, thallium flux FluxOR fluorescence; stronger effect = higher value | B-score at 10 µM | 310,000 tested, 0.35% active;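 active means fluorescence ratio B-score, a plate-corrected score, at least three library SD, with initial intensity B-score within 5 SD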
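Assay system: CHO-K1 cells stably expressing KCNQ1; Medium: assay buffer with matched DMSO; Also added: K+/Tl+ depolarizing stimulus; Dosing: single dose; Timing: dye 90 min, compound 20 min, room temperature; Measured by: kinetic FluxOR thallium fluorescence, 10-s 1-Hz baseline, 110-s post-stimulus read; Read-out: peak-minus-minimum fluorescence over initial fluorescence, negative-control normalized, B-scored.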
hERG rescue = hERG rescue from dofetilide block, primary screen, cell-based, CHO-hERG, FluxOR thallium flux, dofetilide IC70; 310,000 tested, 0.51% active; activation (rescue from dofetilide block), less the hit threshold, % at 10 µM; Voltage-gated inwardly rectifying potassium channel KCNH2 (Homo sapiens), Q12809; dofetilide IC70 present;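 active means activation above the mean of controls blocked by dofetilide plus 5 SD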;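 further: thallium influx through hERG after potassium depolarization seen as dye fluorescence rise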
A number is an active result; 0 = inactive; - = not tested or not shown.

SMILES	KCNK9 inh	KCNQ1 block	KCNK3 block	PHOSPHO1 block	KCNQ1 pot	hERG rescue
CCC1CCCCN1C(=O)CSc1nnc(-c2cccs2)o1 (stereo unspecified)	0	0	0	0	0	0
Cc1ccccc1/C=C/C(=O)c1ccc([N+](=O)[O-])o1	0	7	-	-	0	0
COc1cc([N+](=O)[O-])ccc1Nc1nc(C)cc(C)n1	0	0	0	0	0	0
CCc1cc(=O)oc2cc(C)cc(OC(C)C(=O)NC3CCN(Cc4ccccc4)CC3)c12 (stereo unspecified)	0	0	0	0	0	0
C[C@H](N)c1nnc(SCc2c(Cl)cccc2Cl)o1	0	0	0	0	0	0
COc1ccccc1C=NN=C(NN=Cc1ccccc1OC)NN=Cc1ccccc1OC	-	-	-11	-	-	-
O=C(CN1C(=O)c2ccccc2C1=O)N1CCN(S(=O)(=O)c2ccccc2)CC1	0	0	0	0	0	0
CN(C(=O)CSc1nc2ccccc2c(=O)n1-c1ccc(F)cc1)C1CCS(=O)(=O)C1 (stereo unspecified)	-	-	0	-	-	-
OC1CCN(c2c3c(nc4cc(-c5ccc(Cl)cc5)nn24)CCC3)CC1	0	0	0	0	0	0
Cc1ccc(NS(=O)(=O)c2cc(C(=O)NCCSC3CCCCC3)ccc2C)cc1	0	0	0	0	0	0
O=C(Nc1cc(Cl)cc(Cl)c1)C1CC(=O)N(C2CCCC2)C1 (stereo unspecified)	0	0	0	-	0	0
Fc1ccc(N2CCN(c3nc(-c4ccco4)cc(C(F)(F)F)n3)CC2)cc1	0	0	0	0	0	0
CC12CCC(=O)C=C1CCC1C2CCC2(C)C1CC[C@]2(O)C(=O)CO (stereo partly specified)	0	0	0	67.6	0	0
O=C(NNC(=S)NC(=O)c1ccccc1[N+](=O)[O-])c1ccccc1O	0	0	0	0	0	0
CCOC(=O)c1ccccc1NC(=O)Cn1cnc2c(cnn2-c2ccccc2)c1=O	0	0	0	0	0	0
CCc1nnc(NC(=O)CSc2nnc(Cc3ccc(OC)cc3)o2)s1	0	0	0	0	0	0
CCOC(=O)Cn1cnc2scc(-c3ccccc3)c2c1=O	0	0	0	0	0	0
O=C(O)C(Cc1ccccc1)N1C(=O)c2c(Cl)c(Cl)c(Cl)c(Cl)c2C1=O (stereo unspecified)	0	6	0	-	0	0
C/C(=N\Oc1cccc(F)n1)c1ccc(Cl)cc1Cl	0	6	0	0	0	0
FC(F)Sc1nc(-c2ccccc2)c(-c2ccccc2)n1C(F)F	0	9	0	0	0	0
COc1cccc(CN(CC(=O)NC2CCCC2)C(=O)Cn2nnc(-c3cccs3)n2)c1	0	0	0	0	0	32
Cc1[nH]n(-c2c(Cl)cc(Cl)cc2Cl)c(=O)c1C=Nc1ccc(S(=O)(=O)N2CCOCC2)cc1	0	0	0	0	0	0
CN(Cc1ccc(F)cc1)C(=O)c1cccc(S(=O)(=O)N2CCN(c3ccc(F)cc3)CC2)c1	0	0	0	-	0	0
Clc1ccccc1/C=N/N1CCN(Cc2ccccc2)CC1	0	0	0	0	0	0
O=C(CSc1ncccn1)c1ccccc1Br	0	0	0	61	0	0
SMILES	KCNK9 inh	KCNQ1 block	KCNK3 block	PHOSPHO1 block	KCNQ1 pot	hERG rescue
O=C(Cn1c(CO)nc2ccccc21)NCCc1ccccc1	0	0	0	0	0	7.3
CC1CCC(C(C)C)C(OC(=O)Cn2nnc3c(cnn3-c3ccccc3)c2=O)C1 (stereo unspecified)	0	0	0	0	0	0
CNC(=O)CN(c1ccc(Oc2ccccc2)cc1)S(=O)(=O)c1ccc(C)cc1	0	0	0	0	0	0
O=C(C=Cc1cccc(O)c1)c1ccccc1O	-	-	-9.9	-	-	-
O=C(Nc1cccc(OCC(=O)N2CCOCC2)c1)c1cccc([N+](=O)[O-])c1	0	0	0	0	0	0
COc1cc(NS(=O)(=O)c2ccc(NC(=O)CSC3=NCCS3)cc2)nc(OC)n1	0	0	-	76	0	0
CSc1cccc(-n2cc(-c3ccc4c(c3)OCO4)[nH]c2=O)c1	0	0	0	0	0	0
O=C(NNC(=S)NC(=O)c1ccccc1[N+](=O)[O-])c1ccccc1[N+](=O)[O-]	0	0	0	85	0	0
O=C(c1cnn2c(C(F)(F)F)cc(-c3ccccc3)nc12)N1CCCCC1c1cccnc1 (stereo unspecified)	0	0	0	0	0	0
CCOC(=O)c1cc(NC(=O)N(C(C)C)C2CCCCC2)c(C)nc1C	0	0	0	0	0	0
O=C1C2C3C=CC(C4CC34)C2C(=O)N1/N=C/c1ccc(-c2ccc(F)cc2[N+](=O)[O-])o1 (stereo unspecified)	0	0	0	0	0	8.1
Cc1ccc(CN2CCN(C(=O)c3ccncc3)CC2)cc1	0	0	0	68.4	0	0
CCOC(=O)C1=C(CC)Nc2ccccc2N=C1NC(=O)c1ccc(C)c(S(=O)(=O)N2CCOCC2)c1	-	-	0	-	-	-
O=C(CSc1nc(Nc2ccccc2)nc(N2CCOCC2)n1)Nc1ccc([N+](=O)[O-])cc1	0	0	0	0	0	0
C=CCn1c(CSCc2ccccc2)nnc1SCC(=O)NCc1ccccc1	0	0	0	0	0	0
O=C1c2cccc3c(N4CCCCC4)ccc(c23)C(=O)N1c1ccccn1	-7.6	8	0	0	0	0
CCOc1ccc(NC(=O)c2ccc(NC(=O)CSc3nc4ccccc4c(=O)[nH]3)cc2)cc1	0	0	0	0	0	4.7
CC(C)COc1ccc(CNC(=S)N/N=C/c2ccc([N+](=O)[O-])cc2)cc1	0	0	0	95.4	0	0
Cc1ccc2c(CN(C)Cc3ccc(Cl)cc3Cl)cc(=O)oc2c1	0	0	0	0	0	0
COc1ccc(CNC(=O)c2ccc(CS(=O)(=O)c3ccc(C)cc3)o2)cc1	0	0	0	0	0	0
CCOc1ccc(-n2cc(C(=O)Nc3cccc(C)n3)c3cc(OC)c(OC)cc3c2=O)cc1	0	0	0	-	13	0
Cc1cccc(/C=C2/Sc3ccc(C(=O)NCCN4CCCC4)cc3NC2=O)c1	0	6	0	0	0	0
CCOc1ccc(NC(=O)c2cn(-c3ccc(OCC)cc3)c(=O)c3cc(OC)c(OC)cc23)cc1	0	0	0	0	0	0
COc1cc(Cl)c(C)cc1NC(=O)CSc1sc2c(O)cc(=O)[nH]c2c1C#N	0	0	0	0	0	4.7
CCOC(=O)[C@@H]1[C@H]2COc3cc(OC)ccc3[C@@H]2N2C(=O)N(c3ccc(OC)cc3)C(=O)[C@]12C	0	0	0	0	0	0

Screening results deposited in PubChem by several laboratories.
